From PubChem BioAssay
NadD block: blocks S. aureus nicotinate mononucleotide adenylyltransferase; purified NadD enzyme, colorimetric absorbance read-out; inhibition, % at 20 µM; 360,000 compounds, 0.78% hits; in the data active means inhibition above about 26%
CTSL1 counter: blocks F. hepatica cathepsin L1 in PFM18AAP counter-screen | AID 1906 | 300,000 compounds, 0.49% hits | recombinant F. hepatica cathepsin L1, Z-Leu-Arg-MCA fluorescence | inhibition, % at 5.96 µM;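 active means inhibition above the mean of all tested compounds plus 3 SD, set per screening campaign, cut at about 17% in these data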
Myeloid diff 2: myeloid differentiation induction. 360,000 compounds, 1% hits. ER-HoxA9 myeloid progenitors, lysozyme-GFP differentiation, flow cytometry. AID 624256. calls only at 10 µM;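 active means normalized GFP-positive differentiation at or above the plate's own cutoff, the solvent-only control mean plus 3 SD; inconclusive means no clear call, values can overlap the other calls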;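 further: cells exposed to compound for four days before flow analysis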
PP1 inh: PP1-alpha (human) inhibition in PP5 counter-screen | purified PP1alpha, OMFP fluorescence | inhibition, % at 6.7 µM | 320,000 compounds, 0.9% hits | AID 2235;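 active means inhibition above the mean inhibition of all tested compounds plus 3 SD, computed separately for each screening campaign, cut at about 15% in these data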
core dimer inh: blocks dimerization of HCV core protein. TR-FRET GST/Flag-core106 dimerization, 1536-well. inhibition, % at 5 µM. 300,000 compounds, 0.33% hits;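 active means inhibition above the mean of all tested compounds plus 3 SD, set per screening campaign, cut at about 45% in these data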
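Assay system – GST-tagged and Flag-tagged HCV core protein residues 1-106 · Quantity – core106 proteins, GST 13.5 nM and Flag 17 nM · Benchmarks – unlabelled core106 and no-GST-core106 wells · Read-out basis – percent inhibition of core106 dimerization signal · Detection – time-resolved FRET, ex 340 nm, em 617 and 671 nm · Schedule – 4 h at 22.5 °C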
PP5 inh: blocks human protein phosphatase 5 activity; P53041; purified PP5c, OMFP substrate fluorescence; inhibition, % at 6.7 µM; 320,000 compounds, 0.18% hits;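 active means inhibition above the campaign's mean inhibition across all tested compounds plus 3 SD, cut at about 9.5% in these data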
Target sequence (P53041 whole entry, looked up): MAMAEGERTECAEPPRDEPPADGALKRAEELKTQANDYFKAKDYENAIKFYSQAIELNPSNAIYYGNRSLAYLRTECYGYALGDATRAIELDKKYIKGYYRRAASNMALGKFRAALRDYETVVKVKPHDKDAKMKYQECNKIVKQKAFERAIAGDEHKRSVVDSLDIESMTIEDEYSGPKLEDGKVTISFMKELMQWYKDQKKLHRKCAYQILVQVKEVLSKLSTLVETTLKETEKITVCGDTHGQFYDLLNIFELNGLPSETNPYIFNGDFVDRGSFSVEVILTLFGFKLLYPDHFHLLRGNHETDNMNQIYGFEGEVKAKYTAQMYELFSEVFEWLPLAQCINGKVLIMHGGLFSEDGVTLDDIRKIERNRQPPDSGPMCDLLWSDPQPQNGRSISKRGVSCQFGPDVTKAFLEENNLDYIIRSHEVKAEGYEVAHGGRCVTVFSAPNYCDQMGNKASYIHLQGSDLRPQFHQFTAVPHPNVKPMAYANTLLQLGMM
Large screens that a line does not name were inactive. A selection: hits, their analogues and other compounds. The true share with any hit is near 3.1%.

COCCN(CCOC)S(=O)(=O)c1ccc(C(=O)Nc2nc(C)c(C(C)=O)s2)cc1	CTSL1 counter 20
CC1CCCC(C)N1C(=O)Cn1cc(/C=C2/C(=O)Nc3ccccc32)c2ccccc21 (centres undefined)	NadD block 34.0
Cc1ccc(S(=O)(=O)N2C[C@H]3C(=O)C[C@@H](c4ccccc4F)N(S(=O)(=O)c4ccc(C)cc4)[C@H]3C[C@H]2c2cccc3ccccc23)cc1	none (no result: CTSL1 counter, PP1 inh, core dimer inh, PP5 inh)
CCOc1ccc(N=C2NC(=O)S/C2=C\c2ccc(N(C)C)cc2)cc1	NadD block 37, Myeloid diff 2 active
O=C(O)c1cc(NC(=O)c2ccc(Cl)c([N+](=O)[O-])c2)cc(C(=O)O)c1	none
Cc1c(C(c2ccccc2O)c2c(C)n(C)n(-c3ccccc3)c2=O)c(=O)n(-c2ccccc2)n1C	Myeloid diff 2 active
CC(C)C(N)c1csc(NC(=O)Nc2cccc(Cl)c2)n1 (centres undefined)	Myeloid diff 2 active (no result: CTSL1 counter, PP1 inh, core dimer inh, PP5 inh)
CCCCC(c1nnnn1C(C)C)N1CCN(C(=O)c2ccco2)CC1 (centres undefined)	Myeloid diff 2 inconclusive
O=C(Cn1ncc2c([nH]c3ccccc32)c1=O)Nc1ccc(CN2CCCCC2)cc1	Myeloid diff 2 active
Cc1ccc(NS(=O)(=O)c2ccc3[nH]c(=O)c(=O)[nH]c3c2)cc1Cl	none
CCC(C(=O)Nc1ccccc1OC)n1c(C(=O)OC)cc2ccsc21 (centres undefined)	Myeloid diff 2 active
CSCC[C@H](N)C(=O)N1CCC(C(=O)N[C@H](C)C(=O)NC(C)c2ccccc2)CC1 (some centres undefined)	none
CCCCCCCC(=O)C(C)C(=O)N(C)[C@H](Cc1ccc(OC)cc1)C(=O)N(C)[C@H](C(N)=O)C(C)C (some centres undefined)	none (no result: CTSL1 counter, PP1 inh, core dimer inh, PP5 inh)
Cc1ccc(NS(=O)(=O)c2ccc(Cl)c(N=Nc3c(O)[nH]c(=O)[nH]c3=O)c2)cc1Cl	NadD block 31 (no result: CTSL1 counter, PP1 inh, core dimer inh, PP5 inh)
CC(C)NC(=O)C1(C)CCN1C(=O)c1ccc2c(c1)OCO2 (centres undefined)	none (no result: CTSL1 counter, PP1 inh, core dimer inh, PP5 inh)
CCOc1c(Cl)cc(/C=N/NC(N)=S)cc1OC	CTSL1 counter 26
CN(C)c1cc[n+](Cc2c(Cl)cccc2Cl)cc1	Myeloid diff 2 active
O=C(NCc1ccco1)c1ccc(S(=O)(=O)N2CCOCC2)cc1	core dimer inh 48
COc1ccccc1NCCC(=O)OCC(=O)NCc1ccco1	core dimer inh 58
CCCCCCN(C(=O)CCCN1C(=O)NC(c2ccc([N+](=O)[O-])cc2)C(C(=O)OCc2ccccc2)=C1C)C(C)C(=O)NCCCC (centres undefined)	none (no result: CTSL1 counter, PP1 inh, core dimer inh, PP5 inh)
CCc1noc(C)c1C(=O)NNC(=O)c1ccccc1F	none
C=C[C@@H]1c2cc(C)ccc2N(S(=O)(=O)c2ccc(C)cc2)[C@H](c2ccc(OC(C)=O)cc2)C1(C#N)C#N	Myeloid diff 2 active (no result: CTSL1 counter, core dimer inh)
Nc1nc(N)c(Cc2ccc(Cl)cc2Cl)c(N)n1	Myeloid diff 2 active
Cc1ccc[n+](CC(=O)/C=C2\N(C)c3ccccc3C2(C)C)c1	none
CC(=O)N(Cc1nc2sc(C)c(C)c2c(=O)[nH]1)C1CCCC1	CTSL1 counter 27
COc1cccc(NC(=O)CN(C)C(=O)c2cc(S(=O)(=O)N3CCCCCC3)ccc2OC)c1	none (no result: CTSL1 counter, core dimer inh)
COc1ccc(C2Nc3ccccc3C(=O)N2Cc2ccco2)cc1COc1ccccc1F (centres undefined)	core dimer inh 46
COc1ccc(C(=O)NCCCCCCNC(=O)c2ccc(OC)cc2)cc1	none (no result: Myeloid diff 2)
CC(C)(C)OC(=O)N[C@@H](Cc1ccccc1)c1nnc(S(=O)(=O)Cc2cccc(F)c2)o1	CTSL1 counter 31 (no result: NadD block, Myeloid diff 2)
CCn1c(/C=C/c2ccc(O)cc2)nc2ccccc2c1=O	none
COc1ccc(S(=O)(=O)n2nc(OC(=O)c3c(-c4ccccc4Cl)noc3C)cc2N)cc1	CTSL1 counter 18
CC1CCCC(C)N1C(=O)c1cc(-c2ccco2)on1 (centres undefined)	Myeloid diff 2 active
CCN(CC)CCNC(=O)C12CC3CC(CC(C3)C1)C2	Myeloid diff 2 active
CC(=O)Nc1ccc(SCC(=O)NC(=O)c2ccc(S(=O)(=O)N(C)C)cc2)cc1	none (no result: CTSL1 counter, PP1 inh, core dimer inh, PP5 inh)
O=[N+]([O-])c1ccc(/C=N/Nc2nc(N3CCCC3)nc(N3CCCC3)n2)o1	none
O=C(NCc1ccc(/C=c2\sc3n(c2=O)CCN=3)o1)C(=O)Nc1ccccc1	core dimer inh 59 (no result: NadD block, Myeloid diff 2)
COc1ccc(-c2n(CC(=O)OC3CC(C)CCC3C(C)C)c3ccccc3[n+]2C)cc1 (centres undefined)	none (no result: CTSL1 counter, PP1 inh, core dimer inh, PP5 inh)
CCOC(=O)C1=CCN(S(=O)(=O)c2ccc(Cl)cc2)C1c1ccccc1 (centres undefined)	none (no result: CTSL1 counter, PP1 inh, core dimer inh, PP5 inh)
Cc1ccc2nc(SCC(=O)NCC3CCCO3)c(C#N)cc2c1 (centres undefined)	none
Nc1ccn([C@@H]2O[C@H](CNC(=O)[C@@H](N)CSCc3ccccc3)[C@@H](O)[C@H]2O)c(=O)n1	none (no result: CTSL1 counter, PP1 inh, core dimer inh, PP5 inh)
Fc1ccc(-c2nnn3c2nc(NCc2ccccc2)c2ccccc23)cc1	none
COc1ccc(OC)c(-c2csc(NC(=O)COC(=O)c3ccc(NC(=O)CC#N)cc3)n2)c1	NadD block 48.0 (no result: CTSL1 counter, core dimer inh)
COc1ccc(N=C2NC(=O)/C(=C\C=C\c3ccco3)S2)cc1	NadD block 36 (no result: CTSL1 counter, PP1 inh, core dimer inh, PP5 inh)
Cc1ccc(S(=O)(=O)N2C[C@H]3n4c(=O)ccc(=O)n4C[C@H](OC(=O)NC4CC4)[C@@]3(O)C2)cc1	Myeloid diff 2 active (no result: CTSL1 counter, PP1 inh, core dimer inh, PP5 inh)
Cc1ccn2c(=O)c(C(=O)NCCCN3CCCC3=O)c(O)nc2c1	CTSL1 counter 50
C[C@]12CCC3C(CC[C@H]4CC(O)CC[C@]34C)C1CC/C2=N/NC(=O)c1ccncc1 (some centres undefined)	Myeloid diff 2 active
CN(C)CCOC(c1ccccc1)c1ccccc1	none
Cc1nc2ccccc2n1CC(O)Cn1c2ccccc2c2ccccc21 (centres undefined)	Myeloid diff 2 active
COc1ccc(-c2csc(NC(=O)CSc3nc4ccccc4c(=O)[nH]3)n2)cc1	PP1 inh 17
Cc1ccccc1OCc1nnc(SC(C)C(=O)O)n1-c1ccccc1 (centres undefined)	none (no result: CTSL1 counter, PP1 inh, core dimer inh, PP5 inh)
COc1ccc(S(=O)(=O)NC(=O)C2(C)CCN2C(=O)CC2CC2)cc1 (centres undefined)	none (no result: CTSL1 counter, PP1 inh, core dimer inh, PP5 inh)
COc1ccccc1OCC(=O)Nc1c2c(nn1-c1ccccc1)CS(=O)(=O)C2	none
CC(=O)c1cc(C(=O)N2CCc3c([nH]c4ccccc34)C2C2CCCCC2)[nH]n1 (centres undefined)	Myeloid diff 2 active
COc1ccc(-n2c(=S)[nH]c3cc(C(=O)NCc4ccccc4OC)ccc3c2=O)c(OC)c1	none
O=C(NNC(=O)c1ccc(NC(=O)c2ccccc2)cc1)Nc1ccccc1	Myeloid diff 2 active
Cc1ccc(S(=O)(=O)NC2CCC(C(=O)O)CC2)cc1 (centres undefined)	Myeloid diff 2 active
CCCC(=O)N1CCN(Cc2ccc3c(c2)OCO3)CC1	none
CN(C)CCOC(c1ccccc1)c1ccccc1 (tested in a mixture with another compound)	Myeloid diff 2 active
Cn1c(=O)oc2cc(S(=O)(=O)N3CCN(c4ccccc4)CC3)ccc21	Myeloid diff 2 active
C(=N\N1CCN(Cc2ccccc2)CC1)/c1ccc(-c2ccccc2)cc1	CTSL1 counter 17.4
CN(c1ccc(C(=O)N2CCN(Cc3ccccc3)CC2)cc1)S(=O)(=O)c1ccccc1	Myeloid diff 2 active
O[C@H]1C[C@H](c2ccccc2)N(CC2CCCCC2)C[C@@H]1n1cc(-c2ccc(F)cc2)nn1	none (no result: CTSL1 counter, PP1 inh, core dimer inh, PP5 inh)
CC(OC(=O)C1CC1)C(=O)Nc1cc(Cl)cc(Cl)c1 (centres undefined)	Myeloid diff 2 active (no result: CTSL1 counter, PP1 inh, core dimer inh, PP5 inh)
CCc1ccc(C(O)c2ncc(-c3cccc(C)c3)[nH]2)cc1 (centres undefined)	none (no result: CTSL1 counter, PP1 inh, core dimer inh, PP5 inh)
Cc1cccc(C(=O)NC2CCN(CC(=O)N3CCOCC3)CC2)c1	none
S=c1[nH]nc(-c2cc(-c3ccccc3)n[nH]2)n1/N=C/c1cccc(Cl)c1	none
COC1(NC(=O)c2ccccc2)C(C)=CC(=O)C=C1C	none
COc1cc(N2CCCC2)c(OC)cc1/C=C(/C#N)c1cccc(F)c1	Myeloid diff 2 active
Cc1ccc(C23CC4CC(CC(NC(=O)NC(C)(C)CO)(C4)C2)C3)cc1	none
CCC/C=C/c1ccc(CN2C(C(C)C)C(=O)N(Cc3cn(CCC4OCCCO4)nn3)CCS2(=O)=O)cc1 (centres undefined)	none (no result: CTSL1 counter, PP1 inh, core dimer inh, PP5 inh)
